Data: ChEMBL document CHEMBL2331302, “Selection of heptapeptides that bind helix 69 of bacterial 23S ribosomal RNA” (Bioorg Med Chem, 2013)
Each block holds one compound with its values, some of them ahead of it. Active and inactive are the calls of the source. The rule behind the calls is not given here.

Key:
Escherichia coli [1] = assay: Selectivity ratio of Kd for Escherichia coli H69-UUU RNA to Kd for wild type Escherichia coli H69 RNA
[2] = Binding affinity to Escherichia coli A-site 16s rRNA at pH 7 after 30 mins by ESI-MS analysis; conditions: read-out: Kd(app)
How it was run: (§1)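 ESI-MS titration of free amidated peptide (0–120 μM) with 1–3 μM RNA (50 μL) in 150 mM ammonium acetate, pH 7.0 or 5.2, 25% 2-propanol. Summed peak areas of complexes (1:1, 1:2, Na+/K+ adducts) over free plus complexed RNA give fraction bound, either per charge state (4−, 5−) or all states. Apparent Kd comes from a quadratic fit, three independent experiments.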

[3] = Binding affinity to Escherichia coli helix 31 at pH 7 after 30 mins by ESI-MS analysis; conditions: read-out: Kd(app); how it was run: as §1
[4] = Binding affinity to human H69 RNA at pH 7 after 30 mins by ESI-MS analysis; conditions: read-out: Kd(app); how it was run: as §1
Escherichia coli [5] = assay: Ratio of apparent Kd for wild type Escherichia coli H69-UUU RNA at 4- charge state at pH 5.2 to apparent Kd for wild type Escherichia coli H69-UUU RNA at 4- charge state at pH 7
How it was run: (§2)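 The ratio compares apparent Kd for the 4− charge-state 1:1 complex from ESI-MS titrations at pH 5.2 and pH 7.0. Conditions: 150 mM ammonium acetate, 25% 2-propanol, 1–3 μM RNA, 0–120 μM amidated peptide, quadratic fit.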

Escherichia coli [6] = assay: Ratio of apparent Kd for wild type Escherichia coli H69 RNA at 4- charge state at pH 5.2 to apparent Kd for wild type Escherichia coli H69 RNA at 4- charge state at pH 7; how it was run: as §2
[7] = Binding affinity to wild type Escherichia coli H69 RNA at 4- charge state at pH 5.2 after 30 mins by ESI-MS analysis; conditions: read-out: Kd(app); how it was run: as §1
[8] = Binding affinity to Escherichia coli H69-UUU RNA at 4- charge state at pH 5.2 after 30 mins by ESI-MS analysis; conditions: read-out: Kd(app); how it was run: as §1
Escherichia coli [9] = assay: Selectivity ratio of apparent Kd for Escherichia coli H69-2(pseudouridine)U RNA at 4- charge state at pH 7 to apparent Kd for wild type Escherichia coli H69 RNA at 4- charge state at pH 7
How it was run: (§3)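 The ratio compares apparent Kd for each RNA with that for modified wild-type H69, both for 1:1 complexes from ESI-MS at pH 7.0. Conditions: 150 mM ammonium acetate, 25% 2-propanol, 1–3 μM RNA, 0–120 μM amidated peptide, fraction bound fitted by a quadratic equation.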

Escherichia coli [10] = assay: Selectivity ratio of apparent Kd for Escherichia coli H69-pseudouridineUpseudouridine RNA at 4- charge state at pH 7 to apparent Kd for wild type Escherichia coli H69 RNA at 4- charge state at pH 7
Escherichia coli [11] = assay: Selectivity ratio of apparent Kd for Escherichia coli H69-U2(pseudouridine) RNA at 4- charge state at pH 7 to apparent Kd for wild type Escherichia coli H69 RNA at 4- charge state at pH 7; how it was run: as §3
Escherichia coli [12] = assay: Selectivity ratio of apparent Kd for Escherichia coli H69-UUU RNA at 4- charge state at pH 7 to apparent Kd for wild type Escherichia coli H69 RNA at 4- charge state at pH 7; how it was run: as §3
[13] = Binding affinity to Escherichia coli H69-2(pseudouridine)U RNA at 4- charge state at pH 7 after 30 mins by ESI-MS analysis; conditions: read-out: Kd(app); how it was run: as §1
[14] = Binding affinity to Escherichia coli H69-pseudouridineUpseudouridine RNA at 4- charge state at pH 7 after 30 mins by ESI-MS analysis; conditions: read-out: Kd(app)
How it was run: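 ESI-MS on a tandem quadrupole instrument: 1–3 μM RNA with 0–120 μM amidated peptide in 150 mM ammonium acetate, pH 7.0, 25% 2-propanol. Summed peak areas of free RNA and 1:1 complex (with Na+/K+ adducts) at the 4− charge state were used to get the fraction bound. Apparent Kd came from a quadratic-equation non-linear fit. Three independent experiments were run.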

[15] = Binding affinity to Escherichia coli H69-U2(pseudouridine) RNA at 4- charge state at pH 7 after 30 mins by ESI-MS analysis; conditions: read-out: Kd(app); how it was run: as §1
[16] = Binding affinity to Escherichia coli H69-UUU RNA at 4- charge state at pH 7 after 30 mins by ESI-MS analysis; conditions: read-out: Kd(app); how it was run: as §1
[17] = Selectivity ratio of apparent Kd for human H69 RNA at pH 7 to apparent Kd for wild type Escherichia coli H69 RNA at pH 7; how it was run: as §3
Escherichia coli [18] = assay: Selectivity ratio of apparent Kd for Escherichia coli A-site 16s rRNA at pH 7 to apparent Kd for wild type Escherichia coli H69 RNA at pH 7; how it was run: as §3
Escherichia coli [19] = assay: Selectivity ratio of apparent Kd for Escherichia coli helix 31 at pH 7 to apparent Kd for wild type Escherichia coli H69 RNA at pH 7; how it was run: as §3
Escherichia coli [20] = assay: Binding affinity to wild type Escherichia coli Qdot-labeled H69 RNA after 16 hrs by fluorescein-based bead assay
How it was run: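 1 nM fluorescein-H69 was pre-incubated 1 h with 1 nM anti-fluorescein Qdot 655, then with beads for 16 h at 4 °C. Beads were washed, and red and green per-bead pixel intensities (1–255 scale) quantified against no-peptide beads.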

Homo sapiens [21] = species on record: Homo sapiens; assay: Binding affinity to human 5'-fluorescein-tagged 18s RNA after 24 hrs by fluorescein-based bead assay
How it was run: (§4)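 TentaGel beads carrying peptide with a free N-terminus were blocked 3 h in SuperBlock (PBS, 0.05% Tween-20) and water-washed. About 10–12 beads were incubated with 15 μL of 1 μM 5′-fluorescein-labelled RNA in 10 mM HEPES for 24 h at 4 °C with shaking, repeated 4× with fresh RNA. Beads were water-washed and imaged by fluorescence microscopy. Peptide-free beads gave background.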

Homo sapiens [22] = species on record: Homo sapiens; assay: Binding affinity to human 5'-fluorescein-tagged TAR RNA after 24 hrs by fluorescein-based bead assay; how it was run: as §4
Escherichia coli [23] = assay: Binding affinity to wild type Escherichia coli 5'-fluorescein-tagged H69 RNA after 24 hrs by fluorescein-based bead assay relative to control; how it was run: as §4

Compound: NC[C@@H]1O[C@H](O[C@H]2[C@@H](O)[C@H](O[C@@H]3[C@@H](O)[C@H](N)C[C@H](N)[C@H]3O[C@H]3O[C@H](CO)[C@@H](O)[C@H](O)[C@H]3N)O[C@@H]2CO)[C@H](N)[C@@H](O)[C@@H]1O
Selectivity ratio (Escherichia coli [1]): 2

Compound: H-NQVANHQ-NH2
Kd [2]: 49 µM | Kd [3]: 33 µM | Kd [4]: 50 µM | Ratio (Escherichia coli [5]): 1.6 | Ratio (Escherichia coli [6]): 2.8 | Kd [7]: 34 µM | Kd [8]: 31 µM | Selectivity ratio (Escherichia coli [9]): 2.3 | Selectivity ratio (Escherichia coli [10]): 2.3 | Selectivity ratio (Escherichia coli [11]): 2.3 | Selectivity ratio (Escherichia coli [12]): 1.6 | Kd [13]: 28 µM | Kd [14]: 28 µM | Kd [15]: 28 µM | Kd [16]: 19 µM | Selectivity ratio [17]: 4 | Selectivity ratio (Escherichia coli [18]): 4 | Selectivity ratio (Escherichia coli [19]): 3

Activity (Escherichia coli [20]): Active | Activity (Homo sapiens [21]): inactive | Activity (Homo sapiens [22]): inactive | Activity (Escherichia coli [23]): Active
Compound: H-NQVANHQ-OH

Activity (Escherichia coli [20]): Active | Activity (Homo sapiens [22]): Active | Activity (Escherichia coli [23]): Active
Compound: H-STYTSVS-OH
